Measured values published in ChEMBL document CHEMBL1135645, “Synthesis and evaluation of analogues of 5'-([(Z)-4-amino-2-butenyl]methylamino)-5'-deoxyadenosine as inhibitors of tumor cell growth, trypanosomal growth, and HIV-1 infectivity” (J Med Chem, 2002).
pEC50, pIC50: −log10 of the molar value. One block for each compound: values may come before it.

Experiments:
[1] = test system: MCF7; assay: In vitro anti Neoplastic Activity against Adriamycin resistant Human Breast adenocarcinoma MCF7-Adr Cell lines; type: functional, cell-based
Procedure, shortened: (§1)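 SRB growth assay. Cell lines were grown as monolayers in RPMI-1640 with 5% FCS, 5% NuSerum IV, 20 mM HEPES and 2 mM glutamine, and seeded at 400–1200 cells/well. They attached for 15–18 h before drug. Ten concentrations over 5 logs were tested, with final DMSO ≤0.25%. Exposure was 72 h at 37 °C. Cells were TCA-fixed, stained with sulforhodamine B and read at OD 570 nm. IC50 is 50% growth inhibition.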

[2] = test system: MCF7; assay: In vitro anti Neoplastic Activity against Human Breast adenocarcinoma MCF-7 Cell lines; type: functional, cell-based; procedure, shortened: as §1
[3] = test system: A549; assay: In vitro anti Neoplastic Activity against Human non small cell lung carcinoma A549 Cell lines; type: functional, cell-based; procedure, shortened: as §1
[4] = test system: HT-29; assay: In vitro anti Neoplastic Activity in Human Colon adenocarcinoma HT-29 Cell lines; type: functional, cell-based; procedure, shortened: as §1
[5] = test system: A121; assay: In vitro anti Neoplastic Activity against Human ovarian carcinoma A121 Cell lines; type: functional, cell-based; procedure, shortened: as §1
[6] = test system: L1210; assay: In Vitro inhibition of L1210 Murine Leukemia Cells by the compound at a dose of 100 uM; type: functional; settings: Mus musculus
[7] = test system: L1210; assay: In vitro Anti Neoplastic Activity against L1210 murine leukemia Cell lines; type: functional, cell-based; settings: Mus musculus; procedure, shortened: as §1
[8] = test system: Trypanosoma brucei rhodesiense; assay: In Vitro inhibition of Trypanosomal 243 (KETRI)strain by the compound at a dose of 100 uM; type: functional
[9] = test system: Trypanosoma brucei brucei; assay: In Vitro inhibition of Trypanosomal 110 (EATRO)strain by the compound at a dose of 100 uM; type: functional
[10] = test system: L1210; assay: In vitro inhibition of AdoMetDC derived from L1210 Murine Leukemia Cells.; type: functional; settings: Mus musculus, read-out: ID50 (the source's name)
[11] = test system: L1210; assay: In vitro Neoplastic Activity against L1210 mucerine leukemia Cell lines; type: functional, cell-based; settings: Mus musculus; procedure, shortened: as §1
[12] = test system: Trypanosoma brucei rhodesiense; assay: In vitro antitrypanosomal activity against Trypanosomal 243 As 10e-3 (KETRI)strain; type: functional, organism-based
[13] = test system: Trypanosoma brucei rhodesiense; assay: In vitro antitrypanosomal activity against Trypanosomal 269 (KETRI)strain; type: functional, organism-based
[14] = test system: Trypanosoma brucei brucei; assay: In vitro antitrypanosomal activity against Trypanosomal 110 (EATRO)strain; type: functional, organism-based
[15] = test system: Trypanosoma brucei rhodesiense; assay: In vitro antitrypanosomal activity against Trypanosomal 243 (KETRI)strain; type: functional, organism-based
[16] = test system: Trypanosoma brucei rhodesiense; assay: In vitro anti trypanosomal activity against Trypanosomal 243 As 10e-3 (KETRI)strain; type: functional, organism-based
[17] = test system: Trypanosoma brucei rhodesiense; assay: In vitro anti trypanosomal activity against Trypanosomal 269 (KETRI)strain; type: functional, organism-based
[18] = test system: Trypanosoma brucei brucei; assay: In vitro anti trypanosomal activity against Trypanosomal 110 (EATRO)strain; type: functional, organism-based
[19] = test system: Trypanosoma brucei rhodesiense; assay: In vitro anti trypanosomal activity against Trypanosomal 243 (KETRI)strain; type: functional, organism-based
[20] = test system: MCF7; assay: In vitro Anti Neoplastic Activity against Human Breast adenocarcinoma MCF-7 Cell lines; type: functional, cell-based; procedure, shortened: as §1
[21] = test system: A549; assay: In vitro Antineoplastic Activity against Human non small cell lung carcinoma A549 Cell lines; type: functional, cell-based
[22] = test system: HT-29; assay: In vitro Antineoplastic Activity in Human Colon adenocarcinoma HT-29 Cell lines; type: functional, cell-based; procedure, shortened: as §1
[23] = test system: A121; assay: In vitro Antineoplastic Activity against Human ovarian carcinoma A121 Cell lines; type: functional, cell-based
[24] = test system: Trypanosoma brucei rhodesiense; assay: In vitro antitrypanosomal activity against Trypanosomal 243 (KETRI)strain at a dose of 100 uM; type: functional
[25] = test system: Trypanosoma brucei brucei; assay: In vitro antitrypanosomal activity against Trypanosomal 110 (EATRO)strain at a dose of 100 uM; type: functional
[26] = test system: MCF7; assay: In vitro Anti Neoplastic Activity against Adriamycin resistant Human Breast adenocarcinoma MCF7-Adr Cell lines; type: functional, cell-based; procedure, shortened: as §1
[27] = test system: CCRF-CEM; assay: Concentration that causes morphological changes in noninfected CEM-SS cells; type: functional; settings: Homo sapiens, read-out: TC50 (the source's name)
[28] = test system: Human immunodeficiency virus 1; assay: In Vitro Anti-HIV activity of the compound; type: functional; settings: read-out: ED50 (the source's name)
[29] = test system: MCF7; assay: In vitro Antineoplastic Activity against Adriamycin resistant Human Breast adenocarcinoma MCF7-Adr Cell lines; type: functional, cell-based
[30] = test system: MCF7; assay: In vitro Neoplastic Anti Activity against Human Breast adenocarcinoma MCF-7 Cell lines; type: functional, cell-based
[31] = test system: HT-29; assay: In vitro Neoplastic Anti Activity in Human Colon adenocarcinoma HT-29 Cell lines; type: functional, cell-based
[32] = test system: Mus musculus; assay: Ratio of number of mice cured to that of total treated with the compound at 100 mg/kg for 7 days; type: functional
[33] = test system: Mus musculus; assay: Ratio of number of mice cured to that of total treated with the compound at 10 mg/kg for 3 days; type: functional
[34] = test system: Mus musculus; assay: Ratio of number of mice cured to that of total treated with the compound at 25 mg/kg for 3 days; type: functional
[35] = test system: Mus musculus; assay: Ratio of number of mice cured to that of total treated with the compound at 25 mg/kg for 7 days; type: functional
[36] = test system: Mus musculus; assay: Ratio of number of mice cured to that of total treated with the compound at 50 mg/kg for 3 days; type: functional
[37] = test system: Mus musculus; assay: Ratio of number of mice cured to that of total treated with the compound at 50 mg/kg for 7 days; type: functional
[38] = test system: Trypanosoma brucei brucei; assay: Mean survival days against T.b. peritoneal administration at 10 mg/kg for 3 days.; type: functional
[39] = test system: Trypanosoma brucei brucei; assay: Mean survival days against T.b. peritoneal administration at 25 mg/kg for 3 days.; type: functional
[40] = test system: Trypanosoma brucei brucei; assay: Mean survival days against T.b. peritoneal administration at 50 mg/kg for 3 days.; type: functional
[41] = test system: Trypanosoma brucei rhodesiense; assay: Mean survival days against T.b. rhodesiense KETRI 243 tested in mice after intra peritoneal administration at 100 mg/kg for 7 days.; type: functional
[42] = test system: Trypanosoma brucei rhodesiense; assay: Mean survival days against T.b. rhodesiense KETRI 243 tested in mice after intra peritoneal administration at 25 mg/kg for 7 days.; type: functional
[43] = test system: Trypanosoma brucei rhodesiense; assay: Mean survival days against T.b. rhodesiense KETRI 243 tested in mice after intra peritoneal administration at 50 mg/kg for 7 days.; type: functional
[44] = Differential selectivity as the ratio of TC50 value to that of EC50 value.; type: functional
Procedure, shortened: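 Syncytial plaque assay: log-phase CEM-SS cells were PBS-washed and plated at 50 000 per well in serum-free RPMI-1640 on poly-L-lysine-coated wells (30 min, 37 °C). They were inoculated with HIV-1 (60–90 PFU) for 120 min, then overlaid with compound in growth medium (2-fold dilutions, 0.00015–20 μM). A second overlay followed on day 3, with 5 days total. EC50 is 50% inhibition of plaque formation. TC50 is morphological change in noninfected CEM-SS cells.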

pIC50 [1]: < 4.00 | pIC50 [2]: < 4.00 | pIC50 [3]: < 4.00 | pIC50 [4]: < 4.00 | pIC50 [5]: < 4.00 | pIC50 [7]: < 3.22
SMILES: CN(Cc1ccc(CN)cc1)C[C@H]1OC(n2cnc3c(N)ncnc32)[C@H](O)[C@@H]1O (stereo partly drawn)
inhibition at 100 µM [6]: 21% | inhibition at 100 µM [8]: 23% | inhibition at 100 µM [9]: 21%

pIC50 [10]: 4.70 | pIC50 [11]: 3.30 | pIC50 [12]: 4.52 | pIC50 [13]: 4.13 | pIC50 [14]: 5.38 | pIC50 [15]: 5.54
SMILES: CN(C/C=C\CN)CC1OC(n2cnc3c(N)ncnc32)CC1O (stereo not drawn)

pIC50 [1]: < 4.00 | pIC50 [2]: < 4.00 | pIC50 [3]: < 4.00 | pIC50 [4]: < 4.00 | pIC50 [5]: < 4.00 | pIC50 [10]: < 4.00 | pIC50 [16]: 6.02 | pIC50 [17]: 4.96 | pIC50 [18]: 5.00 | pIC50 [19]: 5.18
SMILES: CN(C/C=C\CN)CCOCn1cnc2c(N)nc(N)nc21

pIC50 [20]: < 4.00 | pIC50 [21]: < 4.00 | pIC50 [22]: < 4.00 | pIC50 [23]: < 4.00 | pIC50 [7]: < 3.22 | pIC50 [26]: < 4.00
SMILES: CNC[C@H]1OC(n2cnc3c(N)ncnc32)[C@H](O)[C@@H]1O (stereo partly drawn)
inhibition at 100 µM [24]: 26% | inhibition at 100 µM [25]: 44%

SMILES: CN(C/C=C\CN)C[C@H]1O[C@@H](n2cnc3c(N)ncnc32)[C@H](O)[C@@H]1O
CC50 [27]: < 6.25 µM | pEC50 [28]: 6.03 | pIC50 [29]: 3.70 | pIC50 [30]: < 4.00 | pIC50 [21]: 5.52 | pIC50 [31]: < 4.00 | pIC50 [23]: < 4.00 | pIC50 [10]: 7.11 | No. cured/total [32]: 4 | No. cured/total [33]: 4 | No. cured/total [34]: 5 | No. cured/total [35]: 2 | No. cured/total [36]: 5 | No. cured/total [37]: 2 | pIC50 [12]: 7.00 | pIC50 [13]: 6.66 | pIC50 [14]: 7.00 | pIC50 [15]: 7.40 | MSD [38]: 12 days | MSD [39]: >34 days | MSD [40]: >34 days | MSD [41]: 32 days | MSD [42]: 31 days | MSD [43]: 31.3 days | Selectivity [44]: 6.7
